What was measured:
Format in all cases: functional
[1] = test system: Heligmosomoides polygyrus; assay: Anthelmintic activity ( in Vivo ) in mouse, as percentage reduction of Nematospiroides dubius at 62 PPM
Method in brief: (§1)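 Mice infected by oral gavage with 35-40 N. dubius L3 larvae plus 5000 H. nana eggs each. From 24 h post-infection, groups of four fed compound ad lib in powdered lab chow (31-1000 ppm) for 18 days. Killed on day 19; N. dubius counted in duodenum under dissecting microscope. Percent reduction computed from mean worm counts, treated vs untreated control.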

[2] = test system: Heligmosomoides polygyrus; assay: Anthelmintic activity ( in Vivo ) in mouse, as percentage reduction of Nematospiroides dubius at 31 PPM; method in brief: as §1
[3] = test system: Heligmosomoides polygyrus; assay: Anthelmintic activity ( in Vivo ) in mouse, as percentage reduction of Nematospiroides dubius at 125 PPM; method in brief: as §1
[4] = test system: Heligmosomoides polygyrus; assay: Anthelmintic activity ( in Vivo ) in mouse, as percentage reduction of Nematospiroides dubius at 500 PPM; method in brief: as §1
[5] = test system: Heligmosomoides polygyrus; assay: Anthelmintic activity ( in Vivo ) in mouse, as percentage reduction of Nematospiroides dubius at 250 PPM; method in brief: as §1
[6] = test system: Ovis aries; assay: Anthelmintic activity (in Vivo)in sheep as percentage reduction versus control (by administration of benzimidazole-susceptible L3 larvae of T colubriformis intraruminally) at 10 mg/kg po
Method in brief: (§2)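 Sheep on lucerne/oaten chaff were infected intraruminally on day 0 with benzimidazole-susceptible L3 larvae (H. contortus 6000, O. circumcincta 8000, T. colubriformis 8000). They were allocated on day-27 faecal egg counts and weight (n = 4-7). A single intraruminal dose in 0.5% Na CMC/0.9% saline was given on day 28, with an untreated control per assay. On day 35, adult worms in abomasum and small intestine were counted as % reduction vs control.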

[7] = test system: Ovis aries; assay: Anthelmintic activity (in Vivo)in sheep as percentage reduction versus control (by administration of benzimidazole-susceptible L3 larvae of O circumcincta intraruminally)at 5 mg/kg po; method in brief: as §2
[8] = test system: Ovis aries; assay: Anthelmintic activity (in Vivo)in sheep as percentage reduction versus control (by administration of benzimidazole-susceptible L3 larvae of H contortus intraruminally)at 5 mg/kg po; method in brief: as §2
[9] = test system: Ovis aries; assay: Anthelmintic activity (in Vivo)in sheep as percentage reduction versus control (by administration of benzimidazole-susceptible L3 larvae of H contortus intraruminally)at 10 mg/kg po; method in brief: as §2
[10] = test system: Ovis aries; assay: Anthelmintic activity (in Vivo)in sheep as percentage reduction versus control (by administration of benzimidazole-susceptible L3 larvae of O circumcincta intraruminally)at 10 mg/kg po; method in brief: as §2
[11] = test system: Ovis aries; assay: Anthelmintic activity (in Vivo)in sheep as percentage reduction versus control (by administration of benzimidazole-susceptible L3 larvae of T colubriformis intraruminally) at 5 mg/kg po; method in brief: as §2
[12] = test system: Heligmosomoides polygyrus; assay: Anthelmintic activity ( in Vivo ) in mouse, as percentage reduction of Nematospiroides dubius at 1000 PPM; method in brief: as §1
[13] = test system: Ovis aries; assay: Anthelmintic activity (in Vivo)in sheep as percentage reduction versus control (by administration of benzimidazole-susceptible L3 larvae of Trichostrongylus colubriformis intraruminally) at 5 mg/kg po; method in brief: as §2
[14] = test system: Ovis aries; assay: Anthelmintic activity (in Vivo)in sheep as percentage reduction versus control (by administration of benzimidazole-susceptible L3 larvae of Ostertagia circumcincta intraruminally)at 5 mg/kg po; method in brief: as §2
[15] = test system: Ovis aries; assay: Anthelmintic activity (in Vivo)in sheep as percentage reduction versus control (by administration of benzimidazole-susceptible L3 larvae of Ostertagia circumcincta intraruminally)at 15 mg/kg po; method in brief: as §2
[16] = test system: Ovis aries; assay: Anthelmintic activity (in Vivo)in sheep as percentage reduction versus control (by administration of benzimidazole-susceptible L3 larvae of Ostertagia circumcincta intraruminally)at 10 mg/kg po; method in brief: as §2
[17] = test system: Ovis aries; assay: Anthelmintic activity (in Vivo)in sheep as percentage reduction versus control (by administration of benzimidazole-susceptible L3 larvae of Haemonchus contortus intraruminally)at 10 mg/kg po; method in brief: as §2
[18] = test system: Ovis aries; assay: Anthelmintic activity (in Vivo)in sheep as percentage reduction versus control (by administration of benzimidazole-susceptible L3 larvae of Trichostrongylus colubriformis intraruminally) at 15 mg/kg po; method in brief: as §2
[19] = test system: Ovis aries; assay: Anthelmintic activity (in Vivo)in sheep as percentage reduction versus control (by administration of benzimidazole-susceptible L3 larvae of Trichostrongylus colubriformis intraruminally) at 10 mg/kg po; method in brief: as §2
[20] = test system: Ovis aries; assay: Anthelmintic activity (in Vivo)in sheep as percentage reduction versus control (by administration of benzimidazole-susceptible L3 larvae of Haemonchus contortus intraruminally)at 15 mg/kg po; method in brief: as §2
[21] = test system: Ovis aries; assay: Anthelmintic activity (in Vivo)in sheep as percentage reduction versus control (by administration of benzimidazole-susceptible L3 larvae of Haemonchus contortus intraruminally)at 5 mg/kg po; method in brief: as §2
[22] = test system: Ovis aries; assay: Anthelmintic activity (in Vivo)in sheep as percentage reduction versus control (by administration of benzimidazole-susceptible L3 larvae of Trichostrongylus colubriformis intraruminally) at 10.9 mg/kg po; method in brief: as §2
[23] = test system: Ovis aries; assay: Anthelmintic activity (in Vivo)in sheep as percentage reduction versus control (by administration of benzimidazole-susceptible L3 larvae of Ostertagia circumcincta intraruminally)at 16.4 mg/kg po; method in brief: as §2
[24] = test system: Ovis aries; assay: Anthelmintic activity (in Vivo)in sheep as percentage reduction versus control (by administration of benzimidazole-susceptible L3 larvae of Trichostrongylus colubriformis intraruminally) at 16.4 mg/kg po; method in brief: as §2
[25] = test system: Ovis aries; assay: Anthelmintic activity (in Vivo)in sheep as percentage reduction versus control (by administration of benzimidazole-susceptible L3 larvae of Haemonchus contortus intraruminally)at 10.9 mg/kg po; method in brief: as §2
[26] = test system: Ovis aries; assay: Anthelmintic activity (in Vivo)in sheep as percentage reduction versus control (by administration of benzimidazole-susceptible L3 larvae of Haemonchus contortus intraruminally)at 16.4 mg/kg po; method in brief: as §2
[27] = test system: Ovis aries; assay: Anthelmintic activity (in Vivo)in sheep as percentage reduction versus control (by administration of benzimidazole-susceptible L3 larvae of Ostertagia circumcincta intraruminally)at 10.9 mg/kg po; method in brief: as §2
[28] = test system: Ovis aries; assay: Anthelmintic activity (in Vivo)in sheep as percentage reduction versus control (by administration of benzimidazole-susceptible L3 larvae of Ostertagia circumcincta intraruminally)at 30 mg/kg po; method in brief: as §2
[29] = test system: Ovis aries; assay: Anthelmintic activity (in Vivo)in sheep as percentage reduction versus control (by administration of benzimidazole-susceptible L3 larvae of Haemonchus contortus intraruminally)at 30 mg/kg po; method in brief: as §2
[30] = test system: Ovis aries; assay: Anthelmintic activity (in Vivo)in sheep as percentage reduction versus control (by administration of benzimidazole-susceptible L3 larvae of Trichostrongylus colubriformis intraruminally) at 30 mg/kg po; method in brief: as §2
[31] = test system: Ovis aries; assay: Anthelmintic activity (in Vivo)in sheep as percentage reduction versus control (by administration of […] L3 larvae of Haemonchus contortus intraruminally)at 30 mg/kg po (Benzimidazole resistant strain)
Method in brief: (§3)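 Sheep fed lucerne/oaten chaff were infected intraruminally with L3 larvae of a drug-resistant strain (benzimidazole-resistant; for O. circumcincta, benzimidazole-, levamisole- and morantel-resistant). They were grouped by faecal egg counts (n = 4-7) and dosed once intraruminally on day 28 in 0.5% Na CMC/saline. Adult worms were counted on day 35 as % reduction vs untreated control.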

[32] = test system: Ovis aries; assay: Anthelmintic activity (in Vivo) in sheep as percentage reduction versus control (by administration of […] L3 larvae of Ostertagia circumcincta intraruminally)at 30 mg/kg po (Benzimidazole, levamisole and morantel resistant strain); method in brief: as §3
[33] = test system: Ovis aries; assay: Anthelmintic activity (in Vivo)in sheep as percentage reduction versus control (by administration of […] L3 larvae of Trichostrongylus colubriformis intraruminally) at 30 mg/kg po (Benzimidazole resistant strain); method in brief: as §3

Compound	Reduction [1] [%]	Reduction [3] [%]	Reduction [4] [%]	Reduction [5] [%]	further results
COC(=O)Nc1nc2cc([S+]([O-])c3ccccc3)ccc2[nH]1 (centres undefined) [OXFENDAZOLE]	100	100	–	–	Reduction [2]: 100%
O=C(NC(=O)c1ccc(F)cc1)Nc1cccc(C2CN3CCSC3=N2)c1 (centres undefined)	–	–	43	0	–
O=C(NC(=O)c1ccc(C(F)(F)F)cc1)Nc1cccc([C@H]2CN3CCSC3=N2)c1	–	0	–	43	Reduction [6]: 40%; Reduction [7]: 33%; Reduction [8]: 27%; Reduction [9]: 59%; Reduction [10]: 29%; Reduction [11]: 15%
c1ccc(C2CN3CCSC3=N2)cc1 (centres undefined) [TETRAMISOLE]	0	100	100	–	–
N#Cc1ccc(C(=O)NC(=O)Nc2cccc(C3CN4CCSC4=N3)c2)cc1 (centres undefined)	–	–	–	0	–
O=C(NC(=O)c1ccc(OC(F)(F)F)cc1)Nc1cccc(C2CN3CCSC3=N2)c1 (centres undefined)	–	–	–	0	–
O=C(NC(=O)c1c(Cl)cccc1Cl)Nc1cccc(C2CN3CCSC3=N2)c1 (centres undefined)	–	–	0	–	Reduction [12]: 56%
O=C(NC(=O)c1ccc(I)cc1)Nc1cccc(C2CN3CCSC3=N2)c1 (centres undefined)	–	–	–	0	–
CC(C)(C)c1ccc(C(=O)NC(=O)Nc2cccc(C3CN4CCSC4=N3)c2)cc1 (centres undefined)	–	–	–	0	–
COc1ccc(C(=O)NC(=O)Nc2cccc(C3CN4CCSC4=N3)c2)cc1 (centres undefined)	–	–	–	–	Reduction [12]: 0%
c1ccc([C@H]2CN3CCSC3=N2)cc1 [LEVAMISOLE]	100	–	100	–	Reduction [2]: 60%
O=C(NC(=O)c1ccccc1F)Nc1cccc(C2CN3CCSC3=N2)c1 (centres undefined)	40	95	–	–	Reduction [2]: 0%
O=C(NC(=O)c1ccccc1Cl)Nc1cccc(C2CN3CCSC3=N2)c1 (centres undefined)	0	56	–	100	–
O=C(NC(=O)c1ccc(Cl)cc1)Nc1cccc(C2CN3CCSC3=N2)c1 (centres undefined)	–	–	0	–	–
O=C(NC(=O)c1ccccc1)Nc1cccc(C2CN3CCSC3=N2)c1 (centres undefined)	–	–	0	–	Reduction [12]: 59%
O=C(NC(=O)c1ccc(C(F)(F)F)cc1)Nc1cccc(C2CN3CCSC3=N2)c1 (centres undefined)	43	96	100	100	Reduction [2]: 0%
O=C(NC(=O)c1cc(F)cc(F)c1)Nc1cccc(C2CN3CCSC3=N2)c1 (centres undefined)	–	–	0	–	–
O=C(NC(=O)c1c(F)cccc1F)Nc1cccc([C@H]2CN3CCSC3=N2)c1	0	26	100	100	Reduction [13]: 75%; Reduction [14]: 56%; Reduction [15]: 74%; Reduction [16]: 64%; Reduction [17]: 90%; Reduction [18]: 98%; Reduction [19]: 96%; Reduction [20]: 86%; Reduction [21]: 74%
Cl.O=C(NC(=O)c1c(F)cccc1F)Nc1cccc(C2CN3CCSC3=N2)c1 (centres undefined)	–	–	–	–	Reduction [22]: 93%; Reduction [23]: 82%; Reduction [24]: 99%; Reduction [25]: 64%; Reduction [26]: 78%; Reduction [27]: 52%
O=C(NC(=O)c1ccc(C(=O)c2ccccc2)cc1)Nc1cccc(C2CN3CCSC3=N2)c1 (centres undefined)	–	–	–	0	Reduction [12]: 100%
O=C(NC(=O)c1cccc([N+](=O)[O-])c1)Nc1cccc(C2CN3CCSC3=N2)c1 (centres undefined)	–	–	–	0	–
O=C(NC(=O)c1ccc([N+](=O)[O-])cc1)Nc1cccc(C2CN3CCSC3=N2)c1 (centres undefined)	–	–	–	–	Reduction [12]: 0%
O=C(NC(=O)c1c(F)cccc1F)Nc1cccc(C2CN3CCSC3=N2)c1 (centres undefined)	0	76	100	100	Reduction [28]: 93%; Reduction [29]: 98%; Reduction [30]: 99%; Reduction [31]: 100%; Reduction [15]: 75%; Reduction [32]: 55%; Reduction [18]: 100%; Reduction [33]: 92%; Reduction [20]: 92%
COc1ccccc1C(=O)NC(=O)Nc1cccc(C2CN3CCSC3=N2)c1 (centres undefined)	–	–	–	0	–
O=C(NC(=O)c1ccccc1[N+](=O)[O-])Nc1cccc(C2CN3CCSC3=N2)c1 (centres undefined)	–	–	0	–	–

Source: ChEMBL document CHEMBL1125904, “Synthesis and anthelmintic activity of 3'-benzoylurea derivatives of 6-phenyl-2,3,5,6-tetrahydroimidazo[2,1-b]thiazole” (1991)
